The list is not random: actives were taken first. Their share in the collection is about 1.2%.
IDE cell activ: activators of human insulin-degrading enzyme in cells; P14735; 340,000 tested, 0.073% active; HEK cells, FAbeta-B cleavage, fluorescence polarization; 0% vehicle, 100% cell-free pure enzyme wells; AID 493087; activation, % at 5.96 µM;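 active = activation above the mean of all tested compounds plus 3 SD, set per screening campaign, cut at about 17% in these data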
procasp3 activ: activators of human procaspase-3; activation, % at 8.5 µM; 330,000 tested, 0.11% active; recombinant procaspase-3 D3A, Ac-DEVD-pNA absorbance 405 nm; AID 463141;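 active = activation above the mean of all tested compounds plus 3 SD, cut at about 21% in these data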;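 note: 0% = DMSO alone and 100% = DMSO wells spiked with extra 5 µM PC-3 D3A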
Target sequence (P42574 whole entry D9A/D28A/D175A): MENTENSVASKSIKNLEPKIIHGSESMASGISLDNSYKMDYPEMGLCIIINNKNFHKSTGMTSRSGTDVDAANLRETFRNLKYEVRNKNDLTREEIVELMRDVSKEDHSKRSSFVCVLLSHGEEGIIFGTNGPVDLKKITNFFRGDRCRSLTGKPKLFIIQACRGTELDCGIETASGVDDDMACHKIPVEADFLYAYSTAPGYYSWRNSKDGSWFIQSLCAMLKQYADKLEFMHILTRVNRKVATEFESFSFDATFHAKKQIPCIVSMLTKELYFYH
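assay system = Procaspase-3 D3A mutant | signal = absorbance at 405 nm, 0 and 120 min | times = 1 h preincubation plus 2 h reaction at 25 °C | repeats = single replicate | read-out = % activation between DMSO and enzyme-spiked controls | medium = Zinc-free HEPES saline buffer with Triton X-100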
TPT1 inh: blocks Candida albicans tRNA 2'-phosphotransferase. 300,000 tested, 0.81% active. inhibition, % at 5 µM. recombinant caTPT1, FP RNA substrate dephosphorylation. AID 1962;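 active = inhibition above the mean of all tested compounds plus 3 SD, set per screening campaign, cut at about 24% in these data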;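 note: plate controls were DMSO alone for no effect and ferristatin control at 100 nM for full effect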
IDE inh: inhibits human insulin-degrading enzyme in HEK cells; FAbetaB cleavage, fluorescence polarization; inhibition, % at 5.59 µM; 320,000 tested, 0.41% active; AID 434962;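 active = percent inhibition above the average of all tested compounds plus 3 SD, set per screening campaign, cut at about 16% in these data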;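 note: IDE supplied by intact live HEK cells; FP after avidin binding of uncleaved biotin substrate so inhibition keeps polarization high; 0% = DMSO wells and 100% = 60 µM reference IDE inhibitor Ii1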
procasp7 counter: activates human procaspase-7, counter-screen for procaspase-3 activators. P55210. recombinant procaspase-7, Ac-DEVD-pNA absorbance 405 nm; D23A/D198A/D206A triple mutant, cannot self-cleave; scale: DMSO 0, 5 µM enzyme 100. activation, % at 8.5 µM. 330,000 tested, 0.093% active. AID 463210;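 active = percent activation above the screen-wide mean plus 3 SD, cut at about 25% in these data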
Target sequence (P55210 whole entry D23A/D198A/D206A): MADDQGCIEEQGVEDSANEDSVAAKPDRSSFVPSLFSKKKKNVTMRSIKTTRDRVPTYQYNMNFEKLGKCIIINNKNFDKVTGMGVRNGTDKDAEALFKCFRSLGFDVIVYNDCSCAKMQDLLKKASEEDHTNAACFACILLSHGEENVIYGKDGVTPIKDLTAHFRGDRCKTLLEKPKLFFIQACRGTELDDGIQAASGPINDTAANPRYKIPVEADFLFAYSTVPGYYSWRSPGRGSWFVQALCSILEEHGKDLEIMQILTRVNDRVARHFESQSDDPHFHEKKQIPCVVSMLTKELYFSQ
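Assay system – Uncleavable procaspase-7 mutant enzyme · Quantity – 2 µM procaspase-7 mutant as dispensed · Times – 1 h preincubation, 2 h reaction · Dosing – single nominal 8.5 µM compound dose, 0.8% DMSO final · Buffer or medium – Zinc-free 50 mM HEPES buffer, pH 7.4, with NaCl and Triton X-100 · Detection – Epi-absorbance of released pNA at 405 nm, two timepoints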
IDE cell inh cf: cellular human IDE inhibition, confirmation; 1,200 tested, 51% active; shares compounds with IDE inh; inhibition, % at 5.59 µM; HEK cells, FAbetaB cleavage, fluorescence polarization;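 active = mean inhibition across triplicate wells above the cutoff set by the earlier primary insulin-degrading enzyme screen, cut at about 16% in these data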;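 note: 0% = DMSO wells and 100% = 60 µM reference IDE inhibitor Ii1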
HEK cytotox: kills HEK cells in IDE inhibitor counter-screen; shares compounds with IDE inh; HEK293 cytotoxicity, ATP luminescence; inhibition, % at 5.59 µM; 1,200 tested, 28% active; AID 449730; in the data active = inhibition above about 22%;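 note: 0% = vehicle wells and 100% = reference cytotoxic drug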
procasp7 triplic: activates human procaspase-7, counter-screen for procaspase-3 activators | shares compounds with procasp3 activ | recombinant procaspase-7, Ac-DEVD-pNA absorbance; asp23/198/206-to-Ala mutant, cannot self-cleave | activation, % at 8.5 µM | 210 tested, under 10 active;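 active = mean activation above a set limit taken from an earlier procaspase-7 screen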;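 note: 0% = DMSO wells and 100% = DMSO plus 5 µM procaspase-7 enzyme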
procasp3 conf: procaspase-3 (human) activation, confirmed; shares compounds with procasp3 activ; recombinant PC-3 D3A, Ac-DEVD-pNA absorbance 405 nm; 100% is higher-enzyme control; activation, % at 8.5 µM; 210 tested, 10% active; AID 488954;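 active = mean activation above a set limit carried over from the earlier primary screen, cut at about 22% in these data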
Numbers without * were called inactive; . = no result given.

SMILES | IDE cell activ | procasp3 activ | TPT1 inh | IDE inh | procasp7 counter | procasp7 triplic | procasp3 conf | others
NC(=O)c1cc[n+](CC(=O)NC(=O)Nc2ccccc2)cc1 | 1.8 | -3.6 | . | 7.7 | 7.7 | . | .
COc1ccc(N/C=C2\CCOC2=O)cc1 | 4.0 | 1.7 | 6.5 | -3.9 | -5.1 | . | .
CC(C)C(=O)N(c1ccc2oc(=O)sc2c1)S(=O)(=O)c1ccccc1 | -22.3 | -21.8 | -1.3 | 25.4* | -37.8 | . | . | IDE cell inh cf=2.6;HEK cytotox=8.0
O=c1nc(/C=C/c2cc([N+](=O)[O-])ccc2Cl)cc(C(F)(F)F)[nH]1 | 3.7 | -1.4 | -3.5 | 8.6 | -4.8 | . | .
Cc1ccc(/C(=N/Nc2ncnc3ccccc23)C(=O)O)cc1 | 1.3 | -8.1 | -1.8 | 4.9 | -1.7 | . | .
CS(=O)(=O)N1CCC(Oc2ccccc2C(=O)NCCCc2cccnc2)CC1 | 2.8 | 1.3 | 1.1 | 5.6 | 0.4 | . | .
[O-][n+]1onc2c1C(N1CCOCC1)CCC2N1CCOCC1 (stereo not drawn) | -0.1 | 67.6* | -4.4 | 3.4 | 11.1 | 4.5 | 4.8
CCn1c(=O)cc(OCC(=O)NCCCN2CCC(C)CC2)c2ccccc21 | 4.0 | 6.4 | 0.9 | 1.7 | 7.5 | . | .
O=C(NC12CC3CC(CC(C3)C1)C2)N(Cc1ccccc1)Cc1ccncc1 | -2.5 | 58.6* | -1.8 | 0.4 | 7.2 | 4.1 | 6.7
COc1ccc(C(=O)OC(C)C(=O)NCC2CCCCC2)cc1S(=O)(=O)N1CCOCC1 (stereo not drawn) | 4.6 | -3.8 | . | -1.2 | -8.8 | . | .
CCOc1cccc(C(=O)Nc2nc(-c3ccc(S(=O)(=O)N4CCOCC4)cc3)cs2)c1 | -16.3 | 1.8 | 0.0 | 23.0* | -1.8 | . | . | IDE cell inh cf=9.3;HEK cytotox=37.8*
O=C(N/N=C/c1ccc(O)cc1O)c1ccc(CN2C(=O)c3cccc4cccc2c34)cc1 | -26.6 | 23.4* | 2.3 | 25.7* | 24.4 | 11.8 | 20.7 | IDE cell inh cf=10.4;HEK cytotox=98.5*
Cc1cc(C)cc(C(=O)Nc2c3c(nn2C(C)(C)C)CS(=O)(=O)C3)c1 | -4.3 | 21.8* | -1.2 | 5.2 | 1.7 | 0.4 | 5.5
O=C(COc1cccc(Cl)c1)Nc1nc(-c2ccc(S(=O)(=O)N3CCOCC3)cc2)cs1 | -15.7 | . | . | . | . | . | .
CC(C)c1cc(=O)n2[nH]c(N)nc2n1 | 12.4 | -11.8 | 7.7 | -0.9 | 1.0 | . | .
Cc1ccc(N2CCN(CC(O)COc3ccccc3)CC2)cc1 (stereo not drawn) | 5.3 | 27.6* | -0.5 | 0.7 | 6.2 | 3.3 | 2.3
C#CCOCCOCCOCCNc1nc(N2CCN(C(=O)CCCCCCCCCCNC(=O)Cn3cc(CCCCCN)nn3)CC2)nc(N2CCN(C(=O)CCCCCCCCCCNC(=O)[C@H](CO)n3cc(CCCCCN)nn3)CC2)n1 | 9.1 | -0.5 | -3.1 | 3.7 | -0.8 | . | .
Cc1ccc(N2CC(C(=O)N3CCC(C(=O)Nc4ccc(Br)cc4)CC3)CC2=O)cc1 (stereo not drawn) | -6.7 | 1.6 | -0.2 | 17.4* | -1.7 | . | . | IDE cell inh cf=7.3;HEK cytotox=12.2
Cc1c(C)n2c(SCC(=O)N3CCCCCC3)nnc2[nH]c1=O | -5.2 | 22.6* | -6.5 | 3.7 | 8.9 | 0.8 | 2.7
O=C(NN1C(=O)C2C3C=CC(C3)C2C1=O)c1cccc(Cl)c1 (stereo not drawn) | 2.8 | 23.9* | -4.5 | 7.2 | -8.1 | 4.4 | 2.7
COc1ccc(OC)c2c1C(=O)c1ccccc1C2=O | . | 0.5 | -139.6 | -6.9 | -11.8 | . | .
CC(=O)N(c1ccc2oc(=O)sc2c1)S(=O)(=O)c1ccccc1 | -13.5 | -21.5 | 3.3 | 23.3* | -23.1 | . | . | IDE cell inh cf=10.7;HEK cytotox=6.7
CNC(=O)c1c(NC(=O)c2cccc(C)c2)sc2c1CCC2 | 1.1 | 28.9* | 2.8 | 1.8 | -226.4 | -3.0 | -1.8
COc1cccc(C2CCCN2Cc2nc(-c3sccc3C)oc2C)c1 (stereo not drawn) | 5.5 | 4.7 | 9.5 | -3.9 | -3.4 | . | .
CCN(CC)c1ccc(NC(=O)COC(=O)/C=C/c2nc3ccccc3s2)cc1 | 4.9 | -1.7 | -0.8 | 0.7 | -4.5 | . | .
SMILES | IDE cell activ | procasp3 activ | TPT1 inh | IDE inh | procasp7 counter | procasp7 triplic | procasp3 conf | others
COc1ccc(/C=C2\N=C3CCCCCN3C2=O)cc1OC | 0.4 | 6.8 | -5.2 | 0.6 | 1.7 | . | .
CCOC(=O)C1(CCCc2ccccc2)CCN(C(=O)c2cc(C)nn2CC)CC1 | 3.5 | 23.1* | -3.4 | 13.0 | -11.3 | 2.6 | 5.1
COc1ccc(CN2CCN(S(=O)(=O)c3ccccc3)CC2)c(OC)c1OC | 7.6 | 3.2 | -0.5 | 7.7 | 3.7 | . | .
N=c1oc2ccc(Br)cc2cc1C(=O)NCc1ccc(F)cc1 | -2.1 | -4.8 | 1.1 | 0.0 | -4.3 | . | .
Cc1ccc(C)c(C(C)NC(=O)c2ccc(Br)o2)c1 (stereo not drawn) | 4.7 | 2.6 | 1.8 | -0.1 | -6.4 | . | .
N=c1ccn(CC(=O)c2ccc(-c3ccccc3)cc2)cc1 | -26.9 | -2.3 | -0.4 | 43.1* | 0.7 | . | . | IDE cell inh cf=11.0;HEK cytotox=88.4*
Cc1c(CC(=O)NCC(=O)N[C@H](Cc2ccccc2)C(=O)O)c(=O)oc2cc(O)ccc12 | 7.8 | 25.2* | -1.3 | -2.8 | 19.4 | -20.6 | -12.9
COc1cc(/C=C2\C(=O)N(C)C(=S)N2C)ccc1O | -8.2 | -2.3 | 9.1 | 19.0* | -9.7 | . | . | IDE cell inh cf=31.0*;HEK cytotox=11.9
CCNC(=O)NC(=O)C(C)OC(=O)c1cccn1C (stereo not drawn) | 2.5 | 1.7 | -2.6 | 8.8 | 9.4 | . | .
CCOc1ccc(C(=O)C[n+]2ccc(C(=O)NCc3ccccc3)cc2)cc1 | 3.5 | 32.7* | 2.1 | -2.1 | 6.6 | 5.2 | 6.6
Cc1ccc(NC2CCCN(C(=O)Cc3nonc3C)C2)cc1C (stereo not drawn) | 7.7 | -3.6 | 1.4 | -0.2 | -6.0 | . | .
COC(=O)C1=C(C)N(c2ccc(F)cc2)/C(=C/c2ccc(O)cc2)C1=O | -39.6 | -3.7 | -0.7 | 19.5* | 1.0 | . | . | IDE cell inh cf=76.3*;HEK cytotox=12.1
O=C(c1ccc2c(c1)OCO2)N1CCN(S(=O)(=O)c2ccc(Cl)cc2)CC1 | 0.0 | -2.8 | -1.3 | -0.7 | 2.6 | . | .
CCc1ccc(N=C2NC(=O)/C(=C/c3cc(OC)c(O)c(OC)c3)S2)cc1 | -47.4 | . | . | . | . | . | .
N#Cc1nc(-c2ccc(Cl)cc2)oc1NCC1CCCO1 (stereo not drawn) | 1.9 | -0.1 | -1.5 | 0.6 | 5.9 | . | .
CCOc1ccc(/C(C)=N/NC(=O)c2nnn(-c3nonc3N)c2-c2cccs2)cc1 | 0.6 | 4.6 | 4.0 | -5.0 | 0.9 | . | .

From PubChem
